{"data": "Published values from different studies", "target": "Ephrin type-B receptor 2 (EPHB2, Homo sapiens, UniProt P29323)", "Residues used in one study (P29323 19-1055)": "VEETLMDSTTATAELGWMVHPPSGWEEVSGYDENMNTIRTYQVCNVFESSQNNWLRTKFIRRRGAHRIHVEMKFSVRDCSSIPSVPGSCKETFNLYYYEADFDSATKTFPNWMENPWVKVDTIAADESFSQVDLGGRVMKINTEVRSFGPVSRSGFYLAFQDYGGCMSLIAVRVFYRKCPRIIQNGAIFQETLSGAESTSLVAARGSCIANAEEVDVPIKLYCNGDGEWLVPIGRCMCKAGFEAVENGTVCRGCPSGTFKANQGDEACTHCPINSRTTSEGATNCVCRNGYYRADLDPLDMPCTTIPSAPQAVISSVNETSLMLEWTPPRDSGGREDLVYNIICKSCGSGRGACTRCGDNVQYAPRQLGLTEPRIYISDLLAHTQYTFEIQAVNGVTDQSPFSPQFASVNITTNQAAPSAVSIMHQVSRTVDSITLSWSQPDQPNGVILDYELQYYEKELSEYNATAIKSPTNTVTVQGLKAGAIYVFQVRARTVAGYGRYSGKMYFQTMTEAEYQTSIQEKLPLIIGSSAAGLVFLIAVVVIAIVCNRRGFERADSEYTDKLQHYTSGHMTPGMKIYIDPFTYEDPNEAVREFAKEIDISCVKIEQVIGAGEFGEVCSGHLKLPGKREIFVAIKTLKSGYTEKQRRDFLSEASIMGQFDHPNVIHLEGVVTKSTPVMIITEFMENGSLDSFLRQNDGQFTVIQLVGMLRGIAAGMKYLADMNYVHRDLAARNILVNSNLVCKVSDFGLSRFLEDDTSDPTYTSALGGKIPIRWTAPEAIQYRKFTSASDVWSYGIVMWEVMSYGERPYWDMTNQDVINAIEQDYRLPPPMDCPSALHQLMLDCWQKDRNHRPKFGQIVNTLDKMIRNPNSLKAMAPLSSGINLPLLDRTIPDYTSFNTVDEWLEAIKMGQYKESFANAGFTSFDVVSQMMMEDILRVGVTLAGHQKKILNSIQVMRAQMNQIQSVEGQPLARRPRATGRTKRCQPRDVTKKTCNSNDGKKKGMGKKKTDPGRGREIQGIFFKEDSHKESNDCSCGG", "note": "Compare with care: the assays were run in different laboratories."}
{"SMILES": "CCN(CC)CCNC(=O)c1c(C)[nH]c(/C=C2\\C(=O)Nc3ccc(F)cc32)c1C", "observed": "enzyme activity", "mode": "inhibitor", "tested at": "0.3 µM", "quantity": "inhibition", "value": "2%"}
{"SMILES": "CC(C)(O)[C@H]1CC[C@H](Nc2ccc3ncc(-c4cccc(C(F)(F)F)c4)n3n2)CC1", "observed": "enzyme activity", "mode": "inhibitor", "tested at": "1 µM", "quantity": "remaining activity", "value": "93.5%"}
{"SMILES": "Cc1cnc(NC2CCOCC2)nc1-n1cnc(C(=O)NC(CN)c2cc(F)cc(Cl)c2)c1 (centres unmarked)", "observed": "enzyme activity", "mode": "inhibitor", "method": "radiometric", "tested at": "1 µM", "quantity": "remaining activity", "value": "96%"}
{"SMILES": "N#CCCc1ccc2c(c1)-c1[nH]c3ccc([N+](=O)[O-])cc3c1CC(=O)N2", "observed": "cell-free assay", "tested at": "0.5 µM", "quantity": "remaining signal", "value": "98.5%"}
{"SMILES": "Oc1cccc(-c2nc(N3CCOCC3)c3oc4ncccc4c3n2)c1", "observed": "enzyme activity", "mode": "inhibitor", "tested at": "10 µM", "quantity": "remaining activity", "value": "105%"}
{"SMILES": "O=C(NS(=O)(=O)c1ccc(NCC2CCOCC2)c([N+](=O)[O-])c1)c1ccc(N2CCN(Cc3ccc(C(F)(F)F)cc3-c3ccc(Cl)cc3)CC2)cc1Oc1cnc2[nH]ccc2c1", "observed": "cell-free assay", "method": "competition with immobilised ligand", "tested at": "1 µM", "quantity": "remaining binding", "value": "100%"}
{"SMILES": "Cc1ccc(NC(=O)c2ccc(C)c(C(F)(F)F)c2)cc1C#Cc1nn(C2CCC(O)CC2)c2ncnc(N)c12 (centres unmarked)", "observed": "cell-free assay", "tested at": "10 µM", "quantity": "remaining signal", "value": "-1%"}
{"SMILES": "Cc1ccc(Nc2nccc(N(C)c3ccc4c(C)n(C)nc4c3)n2)cc1S(N)(=O)=O", "observed": "enzyme activity", "mode": "inhibitor", "tested at": "0.3 µM", "quantity": "inhibition", "value": "7%"}
{"SMILES": "CN(C(=O)c1ccccc1)c1cc(N(C)c2ccc3c(c2)CCc2ccc(C(=O)NCCN4CCOCC4)cc2C3=O)ccc1F", "observed": "cell-free assay", "method": "competition with immobilised ligand", "tested at": "1 µM", "quantity": "remaining binding", "value": "82%"}
{"SMILES": "CCCCNc1ncc2c(-c3ccc(F)cc3)nn(C[C@H]3CC[C@H](N)CC3)c2n1", "observed": "target engagement in cells", "mode": "inhibitor", "method": "chemoproteomics", "tested at": "20 mM", "quantity": "inhibition", "value": "94.8%"}
{"SMILES": "O=C(Nc1cnn(-c2csc(C(=O)NC3COC3)c2)c1)Nc1c(F)cccc1Cl", "observed": "enzyme activity", "mode": "inhibitor", "tested at": "5 µM", "quantity": "remaining activity", "value": "99.9%"}
{"SMILES": "FC(F)(F)c1ccc2c(c1)nc(-c1cccnc1)n2C1CC1", "observed": "cell-free assay", "method": "competition with immobilised ligand", "tested at": "1 µM", "quantity": "remaining binding", "value": "83%"}
{"SMILES": "CN(C)C1CCN(CC#Cc2nn(C3CCCC3)c3nc(NCc4ccccc4)ncc23)C1 (centres unmarked)", "observed": "enzyme activity", "mode": "inhibitor", "method": "FRET", "tested at": "10 µM", "quantity": "inhibition", "value": "31%"}
{"SMILES": "CSc1cccnc1N1CCN(Cc2nc3ccccc3[nH]2)CC1", "observed": "cell-free assay", "method": "competition with immobilised ligand", "tested at": "1 µM", "quantity": "remaining binding", "value": "99%"}
{"SMILES": "COc1cc2ncnc(Nc3ccc(F)c(Cl)c3)c2cc1OCCCN1CCOCC1", "observed": "cell-free assay", "tested at": "0.5 µM", "quantity": "remaining signal", "value": "87.7%"}
{"SMILES": "COc1cc(Nc2cnc(C#N)c(O[C@H](C)CN(C)C)n2)ncc1-c1cnn(C)c1", "observed": "enzyme activity", "mode": "inhibitor", "method": "radiometric", "tested at": "1 µM", "quantity": "remaining activity", "value": "110%"}
{"SMILES": "Cc1ccc(C(=O)NCc2ccsc2)cc1C#Cc1cn(C(C)C)c2ncnc(N)c12", "observed": "enzyme activity", "mode": "inhibitor", "tested at": "1 µM", "quantity": "activity vs control", "value": "2%"}
{"SMILES": "CNC(=O)c1cc2c(Oc3ccc(NC(=O)C4(C(=O)Nc5ccc(F)cc5)CC4)cc3)ccnc2cc1OC", "observed": "enzyme activity", "mode": "inhibitor", "method": "radiometric", "tested at": "1 µM", "quantity": "inhibition", "value": "95%"}
{"SMILES": "CNC(=O)Nc1ccc2c(c1)CC[C@@]21OC(=O)N(CC(=O)N(Cc2ccc(F)cc2)[C@@H](C)C(F)(F)F)C1=O", "observed": "cell-free assay", "method": "competition with immobilised ligand", "tested at": "1 µM", "quantity": "remaining binding", "value": "72%"}
{"SMILES": "CCCS(=O)(=O)Nc1ccc(F)c(C(=O)c2c[nH]c3ncc(-c4ccc(Cl)cc4)cc23)c1F", "observed": "enzyme activity", "mode": "inhibitor", "tested at": "1 µM", "quantity": "inhibition", "value": "< 10%"}
